Data published in ChEMBL document CHEMBL4261556, “Design, Synthesis and Structure-Activity Relationships of (±)-Isochaihulactone Derivatives” (Medchemcomm, 2017).

Experiments:
[1] = tested on: A549; test: Cell cycle arrest in human A549 cells assessed as accumulation after 24 hrs by propidium iodide staining based flow cytometry; assay type: functional
How it was run: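 A549 cells seeded at 75 000 per well 24 h before dosing, then treated 24 h at 1× or 3× the IC50 concentration. DMSO and 20 nM combretastatin A-4 served as controls. Floating plus trypsinized cells pooled, fixed in 70% EtOH overnight at –20 °C, stained with propidium iodide 30 min at 37 °C. DNA content analysed by flow cytometry for G2/M population.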

[2] = tested on: MDA-MB-231; test: Antiproliferative activity against human MDA-MB-231 cells after 72 hrs by SRB assay; assay type: functional, cell-based
How it was run: (§1)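 Cells grown in RPMI-1640 with 2 mM L-glutamine, 25 mM HEPES, 10% FBS, penicillin/streptomycin and amphotericin B. KB-VIN maintained with 100 nM vincristine. Freshly trypsinized cells seeded at 4000–7500 per well, depending on doubling time, together with compounds for 72 h. Fixed in 10% TCA, stained with 0.04% SRB, dye solubilized in 10 mM Tris base, absorbance read at 515 nm.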

[3] = Antiproliferative activity against human KBVIN cells after 72 hrs by SRB assay; assay type: functional, cell-based; how it was run: as §1
[4] = tested on: A549; test: Antiproliferative activity against human A549 cells after 72 hrs by SRB assay; assay type: functional, cell-based
[5] = tested on: KB; test: Antiproliferative activity against human KB cells after 72 hrs by SRB assay; assay type: functional, cell-based; how it was run: as §1

| SMILES | Activity [1] | IC50 ([2]; Homo sapiens, MDA-MB-231, 72 h) | IC50 ([3]; Homo sapiens, KBVIN, 72 h) | IC50 ([4]; Homo sapiens, A549, 72 h) | IC50 ([5]; Homo sapiens, KB, 72 h) | IC50 ([2]; mda-mb-231) | IC50 [3] | IC50 ([5]; kb) | IC50 ([4]; a549) |
| --- | --- | --- | --- | --- | --- | --- | --- | --- | --- |
| COc1cc(/C=C2\C(=O)OCC2Cc2ccc3c(c2)OCO3)cc(OC(=O)CN(C)C)c1OC (stereo not given) [listing 1 of 3 here] | Dose-dependent effect | – | – | – | – | – | – | – | – |
| COc1cc(/C=C2\C(=O)OCC2Cc2ccc3c(c2)OCO3)cc(OC)c1OC (racemic) | Dose-dependent effect | 5.88 µM | 5.51 µM | 5.5 µM | 9.9 µM | – | – | – | – |
| COc1cc(/C=C2\C(=O)OCC2Cc2ccc3c(c2)OCO3)cc(OC)c1O (stereo not given) | – | > 40 µM | 6.78 µM | 6.17 µM | 11.5 µM | – | – | – | – |
| COc1cc(/C=C2\C(=O)OCC2Cc2ccc3c(c2)OCO3)cc(OC(=O)CN(C)C)c1OC (stereo not given) [listing 2 of 3 here] | – | – | – | 5.02 µM | – | 8.91 µM | 5.34 µM | 5.53 µM | – |
| COc1cc(/C=C2\C(=O)OCC2Cc2ccc3c(c2)OCO3)cc(OC)c1OC(=O)CN(C)C (stereo not given) [listing 1 of 2 here] | – | – | – | 6.15 µM | – | 29 µM | 17.6 µM | 18.1 µM | – |
| COc1cc(/C=C2\C(=O)OCC2Cc2ccc3c(c2)OCO3)cc(OC(=O)[C@@H](N)Cc2ccccc2)c1OC (stereo not given in full) | – | 8.8 µM | 4.95 µM | 4.8 µM | 5.4 µM | – | – | – | – |
| COc1cc(/C=C2\C(=O)OC\C2=C\c2ccc3c(c2)OCO3)cc(OC(=O)CN(C)C)c1OC | – | > 40 µM | > 40 µM | > 40 µM | > 40 µM | – | – | – | – |
| COc1cc(/C=C2\C(=O)OCC2Cc2ccc3c(c2)OCO3)cc(O)c1OC (stereo not given) | – | 8.55 µM | 4.84 µM | 4.32 µM | 5.18 µM | – | – | – | – |
| COc1ccc(/C=C\c2cc(OC)c(OC)c(OC)c2)cc1O | Dose-dependent effect | – | – | – | – | – | – | – | – |
| COc1cc(/C=C2\C(=O)OC\C2=C\c2ccc3c(c2)OCO3)cc(OC)c1OC(=O)[C@@H](N)Cc1ccccc1 | – | > 40 µM | > 40 µM | > 40 µM | > 40 µM | – | – | – | – |
| COc1cc(/C=C2\C(=O)OCC2Cc2ccc3c(c2)OCO3)cc(OC(=O)CN(C)C)c1OC (stereo not given) [listing 3 of 3 here] | – | 9.04 µM | 4.51 µM | – | 4.98 µM | – | – | – | 3.32 µM |
| COc1cc(/C=C2\C(=O)OCC2Cc2ccc3c(c2)OCO3)cc(OC)c1OC(=O)CN(C)C (stereo not given) [listing 2 of 2 here] | – | – | – | – | – | 9.37 µM | 7.06 µM | 8.71 µM | 5.93 µM |
| Cc1cc(/C=C2\C(=O)OC\C2=C\c2ccc3c(c2)OCO3)ccc1F | – | > 40 µM | > 40 µM | > 40 µM | > 40 µM | – | – | – | – |
| COc1cc(/C=C2\C(=O)OC\C2=C\c2ccc3c(c2)OCO3)cc(OC)c1OC | – | > 40 µM | 28.3 µM | 35.2 µM | 34 µM | – | – | – | – |
| COc1cc(/C=C2\C(=O)OCC2Cc2ccc3c(c2)OCO3)cc(OC)c1OC(=O)[C@@H](N)Cc1ccccc1 (stereo not given in full) | – | 9.73 µM | 7.59 µM | 5.97 µM | 9.2 µM | – | – | – | – |
| COc1cc(/C=C2\C(=O)OC\C2=C\c2ccc3c(c2)OCO3)cc(OC(=O)[C@@H](N)Cc2ccccc2)c1OC | – | > 40 µM | > 40 µM | > 40 µM | > 40 µM | – | – | – | – |
| COc1cc(/C=C2\C(=O)OC\C2=C\c2ccc3c(c2)OCO3)cc(OC)c1OC(=O)CN(C)C | – | > 40 µM | > 40 µM | > 40 µM | > 40 µM | – | – | – | – |
| Cc1cc(/C=C2\C(=O)OCC2Cc2ccc3c(c2)OCO3)ccc1F (stereo not given) | – | 8.81 µM | 5.51 µM | 5.72 µM | 6.47 µM | – | – | – | – |
| COc1cc(/C=C2\C(=O)OC\C2=C\c2ccc3c(c2)OCO3)cc(OC)c1O | – | > 40 µM | > 40 µM | > 40 µM | > 40 µM | – | – | – | – |
| COc1cc(/C=C2\C(=O)OC\C2=C\c2ccc3c(c2)OCO3)cc(O)c1OC | – | > 40 µM | 29 µM | 31.2 µM | 34 µM | – | – | – | – |
